pKd: −log10 of the molar value. Active and inactive are the calls of the source. No cut-off for these calls is given here.
Experiments:
PC-3 [1] = assay: In vivo antitumor efficacy in human PC3 cells xenografted athymic nude mouse assessed as decrease in phosphorylation of IKK in tumor at 50 mg/kg, ip for 21 days relative to vehicle treated control; type: functional, organism-based; design: dose 50 mg/kg
Summary of the method: (§1)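 Athymic nude mice given PC-3 cells sc (1 × 10⁶ per mouse); at about 50 mm³, randomized (n = 7) and dosed once daily for 21 days either ip at 50 mg/kg (vehicle saline/PEG400/DMSO/Tween 80, 65:20:10:5) or by oral gavage at 100 mg/kg (vehicle 0.5% methylcellulose/0.1% Tween 80 in water). Tumor volume measured weekly by calipers (width² × length × 0.52); phospho-proteins checked by Western blotting of tumor lysates.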

PC-3 [2] = assay: In vivo antitumor efficacy in human PC3 cells xenografted athymic nude mouse assessed as decrease in phosphorylation of MDM2 in tumor at 100 mg/kg, po for 21 days relative to vehicle treated control; type: functional, organism-based; design: dose 100 mg/kg; summary of the method: as §1
[3] = target: T1, PH domain leucine-rich repeat-containing protein phosphatase 1 (Homo sapiens, UniProt O60346); assay: Inhibition of PHLPP1-mediated reduction in phosphorylation of Akt at Thr308 in human PC3 cells after 24 hrs by Western blot analysis; type: cell-based; details: PC-3
T1 sequence (O60346 whole entry, the tested form may be a part): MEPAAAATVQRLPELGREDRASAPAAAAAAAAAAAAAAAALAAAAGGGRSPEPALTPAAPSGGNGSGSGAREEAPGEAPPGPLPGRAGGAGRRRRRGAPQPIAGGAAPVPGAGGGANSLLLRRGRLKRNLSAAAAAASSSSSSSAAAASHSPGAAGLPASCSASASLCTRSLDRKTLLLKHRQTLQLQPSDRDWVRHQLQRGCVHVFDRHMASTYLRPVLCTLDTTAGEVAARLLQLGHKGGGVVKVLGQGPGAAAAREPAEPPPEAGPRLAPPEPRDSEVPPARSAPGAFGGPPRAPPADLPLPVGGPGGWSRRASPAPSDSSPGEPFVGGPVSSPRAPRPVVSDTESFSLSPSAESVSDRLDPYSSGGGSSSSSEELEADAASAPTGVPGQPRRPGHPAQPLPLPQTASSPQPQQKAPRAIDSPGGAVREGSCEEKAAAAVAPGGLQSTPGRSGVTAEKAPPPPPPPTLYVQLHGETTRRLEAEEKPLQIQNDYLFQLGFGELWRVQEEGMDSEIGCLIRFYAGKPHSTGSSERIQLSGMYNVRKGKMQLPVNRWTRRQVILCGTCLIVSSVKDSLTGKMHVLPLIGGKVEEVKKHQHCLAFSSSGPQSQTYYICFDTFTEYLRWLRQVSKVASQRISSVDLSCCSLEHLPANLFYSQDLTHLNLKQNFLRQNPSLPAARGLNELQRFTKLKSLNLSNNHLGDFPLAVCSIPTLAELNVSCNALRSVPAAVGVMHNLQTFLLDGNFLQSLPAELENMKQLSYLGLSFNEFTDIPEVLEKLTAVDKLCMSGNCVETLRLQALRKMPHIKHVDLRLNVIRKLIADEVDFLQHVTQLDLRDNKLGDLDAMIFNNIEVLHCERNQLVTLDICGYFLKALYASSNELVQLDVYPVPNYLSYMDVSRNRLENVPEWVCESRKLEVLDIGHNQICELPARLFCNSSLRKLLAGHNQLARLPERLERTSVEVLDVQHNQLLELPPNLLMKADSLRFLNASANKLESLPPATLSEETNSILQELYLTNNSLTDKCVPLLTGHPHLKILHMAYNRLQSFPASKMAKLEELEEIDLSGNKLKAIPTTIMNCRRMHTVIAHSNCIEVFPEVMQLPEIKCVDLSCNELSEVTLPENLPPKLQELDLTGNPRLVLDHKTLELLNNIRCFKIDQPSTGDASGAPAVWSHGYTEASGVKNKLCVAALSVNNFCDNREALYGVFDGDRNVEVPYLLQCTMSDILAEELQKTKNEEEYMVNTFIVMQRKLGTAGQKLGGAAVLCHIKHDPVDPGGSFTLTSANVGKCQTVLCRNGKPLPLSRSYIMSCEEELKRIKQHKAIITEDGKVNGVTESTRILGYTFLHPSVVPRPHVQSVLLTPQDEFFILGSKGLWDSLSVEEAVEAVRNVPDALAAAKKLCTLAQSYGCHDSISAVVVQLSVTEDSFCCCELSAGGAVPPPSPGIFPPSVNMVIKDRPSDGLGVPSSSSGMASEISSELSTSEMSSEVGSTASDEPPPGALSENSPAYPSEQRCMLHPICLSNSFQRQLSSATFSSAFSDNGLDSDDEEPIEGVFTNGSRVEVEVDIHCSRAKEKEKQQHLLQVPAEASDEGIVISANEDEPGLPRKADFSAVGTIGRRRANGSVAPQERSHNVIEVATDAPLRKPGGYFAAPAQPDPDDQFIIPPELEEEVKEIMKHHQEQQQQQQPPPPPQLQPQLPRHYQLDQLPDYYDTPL
Summary of the method: (§2)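 LNCaP or PC-3 cells treated at various concentrations for 24 h in serum-free medium. Lysed in SDS buffer (50 mM Tris pH 8, 10 mM EDTA, 1% SDS, protease inhibitors); equal protein run on SDS-PAGE and transferred to nitrocellulose. Primary antibodies 1:1000 overnight at 4 °C, HRP secondary 1:2000; detected by ECL.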

PC-3 [4] = assay: In vivo antitumor efficacy in human PC3 cells xenografted athymic nude mouse assessed as inhibition of tumor growth at 50 mg/kg, ip for 21 days relative to vehicle treated control; type: functional, organism-based; design: dose 50 mg/kg; summary of the method: as §1
LNCaP [5] = assay: Induction of Akt localization to human LNCAP cell membrane after 24 hrs by immunofluorescence staining analysis; type: functional, cell-based
Summary of the method: (§3)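 LNCaP cells on poly-L-lysine-coated surfaces, treated in serum-free medium for 24 h. Fixed in 4% formaldehyde, permeabilized with 0.1% Triton X-100, blocked in 1% FBS, primary antibody (1:300) overnight, then Alexa Fluor secondary 2 h; DAPI nuclei; confocal imaging with cross-sectional fluorescence intensity analysis.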

[6] = target: T1, PH domain leucine-rich repeat-containing protein phosphatase 1; assay: Inhibition of PHLPP1-mediated reduction in phosphorylation of IKK in human LNCAP cells after 24 hrs by Western blot analysis; type: cell-based; summary of the method: as §2
PC-3 [7] = assay: In vivo antitumor efficacy in human PC3 cells xenografted athymic nude mouse assessed as decrease in phosphorylation of Akt at Ser473 in tumor at 100 mg/kg, po for 21 days relative to vehicle treated control; type: functional, organism-based; design: dose 100 mg/kg; summary of the method: as §1
PC-3 [8] = assay: Antiproliferative activity against human PTEN-negative PC3 cells assessed as suppression of cell viability after 24 hrs by MTT assay in serum free medium; type: functional, cell-based
PC-3 [9] = assay: In vivo antitumor efficacy in human PC3 cells xenografted athymic nude mouse assessed as inhibition of tumor growth at 100 mg/kg, po for 21 days relative to vehicle treated control; type: functional, organism-based; design: dose 100 mg/kg; summary of the method: as §1
PC-3 [10] = assay: In vivo antitumor efficacy in human PC3 cells xenografted athymic nude mouse assessed as decrease in phosphorylation of Akt at Ser473 in tumor at 50 mg/kg, ip for 21 days relative to vehicle treated control; type: functional, organism-based; design: dose 50 mg/kg; summary of the method: as §1
[11] = target: RAC-alpha serine/threonine-protein kinase (Homo sapiens, UniProt P31749); assay: Binding affinity to GST-tagged PH domain of AKT (unknown origin) by surface Plasmon resonance spectroscopy
Chain of RAC-alpha serine/threonine-protein kinase (P31749 whole entry, the tested form may be a part): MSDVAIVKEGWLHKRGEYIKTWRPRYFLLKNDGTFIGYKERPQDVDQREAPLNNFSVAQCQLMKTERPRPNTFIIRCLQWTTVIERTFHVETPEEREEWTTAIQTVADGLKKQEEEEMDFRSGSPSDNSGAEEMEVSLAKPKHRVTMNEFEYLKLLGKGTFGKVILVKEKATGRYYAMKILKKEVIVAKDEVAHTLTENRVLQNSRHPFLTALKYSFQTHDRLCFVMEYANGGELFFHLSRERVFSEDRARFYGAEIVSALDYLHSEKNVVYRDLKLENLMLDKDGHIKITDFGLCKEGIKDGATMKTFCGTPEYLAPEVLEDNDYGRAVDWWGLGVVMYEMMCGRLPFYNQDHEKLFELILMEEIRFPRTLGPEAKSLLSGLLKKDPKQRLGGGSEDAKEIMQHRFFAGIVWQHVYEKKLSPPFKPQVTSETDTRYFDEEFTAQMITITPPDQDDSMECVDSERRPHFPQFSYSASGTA
Summary of the method: (§4)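 SPR: GST-tagged PH domain fusion protein immobilized on CM5 chip by amine coupling to about 17000 RU. Analyte injected at 1–20 µM at 30 µL/min; DMSO in samples and running buffer ≤1% (v/v). Kd obtained from sensorgram fitting.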

PC-3 [12] = assay: In vivo antitumor efficacy in human PC3 cells xenografted athymic nude mouse assessed as decrease in phosphorylation of Akt at Thr308 in tumor at 100 mg/kg, po for 21 days relative to vehicle treated control; type: functional, organism-based; design: dose 100 mg/kg; summary of the method: as §1
LNCaP [13] = assay: Induction of PHLPP1 localization to human LNCAP cell membrane at 5 uM after 24 hrs by immunofluorescence staining analysis; type: functional, cell-based; summary of the method: as §3
LNCaP [14] = assay: Induction of PHLPP1 localization to human LNCAP cell membrane after 24 hrs by immunofluorescence staining analysis; type: functional, cell-based; summary of the method: as §3
[15] = target: T2, 3-phosphoinositide-dependent protein kinase 1 (Homo sapiens, UniProt O15530); assay: Binding affinity to GST-tagged PH domain of PDK1 (unknown origin) by surface Plasmon resonance spectroscopy; summary of the method: as §4
T2 sequence (O15530 whole entry): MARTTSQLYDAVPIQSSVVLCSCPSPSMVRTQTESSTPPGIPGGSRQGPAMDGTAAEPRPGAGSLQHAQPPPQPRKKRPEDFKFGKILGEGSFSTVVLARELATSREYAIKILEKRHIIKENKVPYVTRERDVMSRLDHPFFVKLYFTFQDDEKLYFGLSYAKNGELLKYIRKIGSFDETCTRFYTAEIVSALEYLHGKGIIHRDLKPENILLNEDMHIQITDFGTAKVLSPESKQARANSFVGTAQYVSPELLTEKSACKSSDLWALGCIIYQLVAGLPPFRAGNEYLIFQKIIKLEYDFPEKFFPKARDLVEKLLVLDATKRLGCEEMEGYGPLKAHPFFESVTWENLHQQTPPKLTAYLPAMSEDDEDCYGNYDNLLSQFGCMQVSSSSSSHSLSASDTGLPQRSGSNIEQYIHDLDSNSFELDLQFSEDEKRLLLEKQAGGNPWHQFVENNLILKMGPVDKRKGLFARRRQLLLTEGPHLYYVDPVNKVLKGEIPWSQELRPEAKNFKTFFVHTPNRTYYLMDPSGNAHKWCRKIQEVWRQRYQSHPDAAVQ

LNCaP [16] = assay: Induction of ILK localization to human LNCAP cell membrane at 5 uM after 24 hrs by immunofluorescence staining analysis; type: functional, cell-based; summary of the method: as §3
PC-3 [17] = assay: In vivo antitumor efficacy in human PC3 cells xenografted athymic nude mouse assessed as decrease in phosphorylation of IKK in tumor at 100 mg/kg, po for 21 days relative to vehicle treated control; type: functional, organism-based; design: dose 100 mg/kg; summary of the method: as §1
[18] = target: T1, PH domain leucine-rich repeat-containing protein phosphatase 1; assay: Inhibition of PHLPP1-mediated reduction in phosphorylation of MDM2 in human PC3 cells after 24 hrs by Western blot analysis; type: cell-based; details: PC-3; summary of the method: as §2
[19] = target: T1, PH domain leucine-rich repeat-containing protein phosphatase 1; assay: Inhibition of PHLPP1-mediated reduction in phosphorylation of Akt at Ser473 in human PC3 cells after 24 hrs by Western blot analysis; type: cell-based; details: PC-3; summary of the method: as §2
[20] = target: T1, PH domain leucine-rich repeat-containing protein phosphatase 1; assay: Inhibition of PHLPP1-mediated reduction in phosphorylation of Akt at Thr308 in human LNCAP cells after 24 hrs by Western blot analysis; type: cell-based; summary of the method: as §2
[21] = target: T1, PH domain leucine-rich repeat-containing protein phosphatase 1; assay: Binding affinity to GST-tagged PH domain of PHLPP1 (unknown origin) by surface Plasmon resonance spectroscopy; summary of the method: as §4
LNCaP [22] = assay: Induction of Akt-PHLPP1 complex to human LNCAP cell membrane after 24 hrs by immunofluorescence staining analysis; type: functional, cell-based
[23] = target: T1, PH domain leucine-rich repeat-containing protein phosphatase 1; details: LNCaP, 2.5 to 25 uM
[24] = target: T1, PH domain leucine-rich repeat-containing protein phosphatase 1; assay: Inhibition of PHLPP1-mediated reduction in phosphorylation of Akt at Ser473 in human LNCAP cells after 24 hrs by Western blot analysis; type: cell-based; summary of the method: as §2

Cc1c(S(N)(=O)=O)cc2c(c1C)OC(C)(CCCC(C)C)CC2 (centres undefined)
inhibition (PC-3 [1]): Active | Activity (PC-3 [2]): Active | inhibition [3]: inactive | Activity (PC-3 [4]): Active | Activity (LNCaP [5]): Dose-dependent effect | inhibition [6]: Dose-dependent effect | Activity (PC-3 [7]): Active | Activity (PC-3 [8]): Active | Activity (PC-3 [9]): Active | inhibition (PC-3 [10]): Active | pKd [11]: 6.70 | inhibition (PC-3 [12]): inactive | Activity (LNCaP [13]): Active | Activity (LNCaP [14]): Dose-dependent effect | pKd [15]: 4.71 | Activity (LNCaP [16]): inactive | Activity (PC-3 [17]): Active | inhibition [18]: Dose-dependent effect | inhibition [19]: Dose-dependent effect | inhibition [20]: inactive | pKd [21]: 6.14 | Activity (LNCaP [22]): Dose-dependent effect | inhibition [23]: Active | inhibition [24]: Dose-dependent effect

From ChEMBL document CHEMBL3414473
